{"data": "Results gathered from unrelated publications", "target": "Calcium/calmodulin-dependent protein kinase type II subunit alpha (CAMK2A, Homo sapiens, UniProt Q9UQM7)", "note": "Lines come from different studies, so protocols differ."}
{"SMILES": "O=C(c1ccc(Nc2ncc(Cl)c(-c3cc4ccccc4s3)n2)cc1)N1CCC(N2CCCC2)CC1", "observed": "binding", "technique": "competition with immobilised ligand", "concentration": "1 µM", "remaining binding": "75%"}
{"SMILES": "CN(CCCC(F)(F)F)c1nccc(-c2cnn3ncccc23)n1", "observed": "binding", "concentration": "1 µM", "remaining binding": "91%"}
{"SMILES": "c1cncc(-c2cccc(Nc3nccc(NC4CCCCC4)n3)c2)c1", "observed": "binding", "technique": "competition with immobilised ligand", "concentration": "10 µM", "remaining binding": "84%"}
{"SMILES": "CN(C(=O)c1ccccc1)c1cc(N(C)c2ccc3c(c2)CCc2ccc(C(=O)NCCN4CCOCC4)cc2C3=O)ccc1F", "observed": "cell-free assay", "technique": "competition with immobilised ligand", "concentration": "1 µM", "remaining binding": "86%"}
{"SMILES": "F[C@@H]1CCN(c2nccc(-c3cnn4ncccc34)n2)C1", "observed": "binding", "concentration": "1 µM", "remaining binding": "100%"}
{"SMILES": "NS(=O)(=O)c1cc(NC(=O)Cc2ccccc2)ccc1Oc1cccc(Cl)c1", "observed": "cell-free assay", "technique": "competition with immobilised ligand", "concentration": "1 µM", "remaining binding": "96%"}
{"SMILES": "FC(F)(F)Oc1cccc(-c2cnc3ccc(-c4ccncc4)nn23)c1", "observed": "cell-free assay", "technique": "competition with immobilised ligand", "concentration": "5 µM", "remaining binding": "14%"}
{"SMILES": "CN(c1nccc(-c2cnn3ncccc23)n1)C1CC1", "observed": "binding", "concentration": "1 µM", "remaining binding": "93%"}
{"SMILES": "O=C(Nc1cnc(Oc2ccc(F)cc2)nc1)N1CCc2ncccc2[C@@H]1c1ccc(F)cc1", "observed": "cell-free assay", "technique": "competition with immobilised ligand", "concentration": "1 µM", "remaining binding": "92%"}
{"SMILES": "CC1CCCN1c1nccc(-c2cnn3ncccc23)n1 (stereo not shown)", "observed": "binding", "concentration": "1 µM", "remaining binding": "90%"}
{"SMILES": "COc1cnc(Nc2cccc(S(N)(=O)=O)c2)nc1N1CCN(c2ccccc2)C(=O)C1", "observed": "binding", "technique": "competition with immobilised ligand", "concentration": "1 µM", "remaining binding": "100%"}
{"SMILES": "CCOC(=O)c1cc2cc(-c3cc(C(=O)NCc4ccc(C(=O)O)cc4)nn3C)ccc2[nH]1", "observed": "cell-free assay", "technique": "competition with immobilised ligand", "concentration": "0.1 µM", "remaining binding": "76%"}
{"SMILES": "C[C@H]1CCN(c2nccc(-c3cnn4ncccc34)n2)C1", "observed": "binding", "concentration": "1 µM", "remaining binding": "91%"}
{"SMILES": "Cc1cnc(Nc2ccc(C(=O)N3CCC(N4CCCC4)CC3)cc2)nc1-c1cc2ccccc2s1", "observed": "binding", "technique": "competition with immobilised ligand", "concentration": "1 µM", "remaining binding": "58%"}
{"SMILES": "COc1ccc2c(c1)O[C@H](c1ccc(OC)c(OC)c1)C[C@@H]2NC(=O)C1(c2ccc3c(c2)OC(F)(F)O3)CC1", "observed": "cell-free assay", "technique": "competition with immobilised ligand", "concentration": "1 µM", "remaining binding": "100%"}
{"SMILES": "O=C(NCC1CCOCC1)c1n[nH]cc1NC(=O)c1c(F)cccc1F", "observed": "binding", "technique": "competition with immobilised ligand", "concentration": "1 µM", "remaining binding": "94%"}
{"SMILES": "COc1cnc(Nc2cccc(S(N)(=O)=O)c2)nc1N1CCN(c2ccccc2)CC1", "observed": "binding", "technique": "competition with immobilised ligand", "concentration": "1 µM", "remaining binding": "87%"}
{"SMILES": "O=C(NC[C@@H]1[C@H]2CN(C(=O)OCc3cc(C(F)(F)F)cc(C(F)(F)F)c3)C[C@@H]12)c1ccc2[nH]nnc2c1", "observed": "cell-free assay", "technique": "competition with immobilised ligand", "concentration": "1 µM", "remaining binding": "91%"}
{"SMILES": "N[C@H]1CCN(c2nccc(-c3cnn4ncccc34)n2)C1", "observed": "binding", "concentration": "1 µM", "remaining binding": "100%"}
{"SMILES": "O=c1nc(-c2ccccn2)sc2ccccc12", "observed": "cell-free assay", "technique": "competition with immobilised ligand", "concentration": "1 µM", "remaining binding": "100%"}
{"SMILES": "O=C(c1ccc(Nc2ncc(Cl)c(-c3ccc(Cl)s3)n2)cc1)N1CCC(N2CCCC2)CC1", "observed": "binding", "technique": "competition with immobilised ligand", "concentration": "1 µM", "remaining binding": "82%"}
{"SMILES": "COc1ncc2cc3ccccc3nc2c1C#N", "observed": "cell-free assay", "technique": "competition with immobilised ligand", "concentration": "5 µM", "remaining binding": "95%"}
